pKd: −log10 of the molar value. The source made the active and inactive calls.
Columns and labels:
[1] = biological target: Sonic hedgehog protein (Mus musculus) (UniProt Q62226); assay: Inhibition of N-palmitoylated Shh in mouse Shh Light2 cells at 6.25 uM after 30 hrs by firefly luciferase reporter gene assay; type: functional, cell-based; details: Shh Light II
Procedure, shortened: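 Shh-LIGHT2 (NIH3T3 carrying Gli-luciferase reporter) grown to confluence over about 5-7 days in DMEM, 10% calf serum, G-418 and Zeocin at 37 °C. Treated in DMEM with 0.5% calf serum for 30 h. Readout by luminescence with Bright-Glo. Parallel identically treated wells read with CellTiter-Glo after 10 min at room temperature.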

[2] = biological target: Sonic hedgehog protein (Mus musculus) (UniProt Q62226); assay: Inhibition of Shh in MEF deficient in ptch1 gene assessed as beta-galactosidase activity at 6.6 uM after 30 hrs by luminometry
Sonic hedgehog protein [3] = biological target: T1, Sonic hedgehog protein (Homo sapiens, UniProt Q15465); assay: Binding affinity to N-terminal Shh by surface plasmon resonance assay
Procedure, shortened: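 SPR (Biacore T100) at 25 °C; ShhN amine-coupled to CM4 chip at 10 µg/mL in 10 mM sodium acetate pH 5.5 (1000–1200 RU), underivatized reference surface. Running/sample buffer 0.01 M HEPES pH 7.4, 0.15 M NaCl, 0.05% P20, 5% DMSO; compounds serially diluted 0.78–25 µM, 2 min injections at 80 µL/min; double referencing plus DMSO solvent correction.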

[4] = biological target: Sonic hedgehog protein (Mus musculus) (UniProt Q62226); assay: Inhibition of N-palmitoylated Shh in mouse Shh Light2 cells after 30 hrs by firefly luciferase reporter gene assay; type: functional, cell-based; details: Shh Light II
Procedure, shortened: (§1)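 Shh-LIGHT2 (NIH3T3 with Gli-luciferase) cultured in DMEM/10% calf serum with G-418 and Zeocin, grown to confluence (~5–7 days); compounds added in DMEM with 0.5% calf serum, 30 h at 37 °C; pathway activity read as luminescence with Bright-Glo reagent.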

[5] = Cytotoxicity against mouse Shh Light2 cells assessed as cell viability; type: cell-based; details: shh light ii
Procedure, shortened: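 Shh-LIGHT2 (NIH3T3 with Gli-luciferase) grown in DMEM/10% calf serum with G-418 and Zeocin, plated and grown to confluence (~5–7 days); treated in DMEM with 0.5% calf serum for 30 h at 37 °C; viability read by CellTiter-Glo luminescence after 10 min at room temperature.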

[6] = biological target: Sonic hedgehog protein (Mus musculus) (UniProt Q62226); assay: Inhibition of N-palmitoylated Shh in mouse Shh Light2 cells at > 30 uM after 30 hrs by firefly luciferase reporter gene assay; type: functional, cell-based; details: Shh Light II; procedure, shortened: as §1
[7] = biological target: Sonic hedgehog protein (Mus musculus) (UniProt Q62226); assay: Inhibition of N-palmitoylated Shh in mouse Shh Light2 cells at 6.3 to 50 uM after 30 hrs by firefly luciferase reporter assay in presence of 3.6 uM Smo agonist purmorphamine; type: functional, cell-based; details: Shh Light II; procedure, shortened: as §1
[8] = biological target: Sonic hedgehog protein (Mus musculus) (UniProt Q62226); assay: Inhibition of N-palmitoylated Shh in mouse Shh Light2 cells at 6.3 to 50 uM after 30 hrs by firefly luciferase reporter assay in presence of 100 nM Smo agonist SAG; type: functional, cell-based; details: Shh Light II; procedure, shortened: as §1
[9] = biological target: Sonic hedgehog protein (Mus musculus) (UniProt Q62226); assay: Inhibition of N-terminal Shh-induced differentiation in mouse C3H10T1/2 cells assessed as inhibition of alkaline phosphatase induction; type: cell-based; details: C3H 10T1/2
[10] = biological target: Sonic hedgehog protein (Mus musculus) (UniProt Q62226); assay: Inhibition of N-terminal Shh-induced differentiation in mouse C3H10T1/2 cells assessed as inhibition of alkaline phosphatase induction in presence of 3.6 uM purmorphamine; type: cell-based; details: C3H 10T1/2
Sonic hedgehog protein [11] = biological target: T1, Sonic hedgehog protein; assay: Inhibition of N-terminal N-palmitoylated Shh-mediated Gli2 transcription in human keratinocytes at 100 uM after 30 hrs by real-time quantitative PCR analysis; type: cell-based
Sonic hedgehog protein [12] = biological target: T1, Sonic hedgehog protein; assay: Inhibition of N-terminal N-palmitoylated Shh-mediated Gli1 transcription in human keratinocytes after 30 hrs by real-time quantitative PCR analysis; type: cell-based
Sonic hedgehog protein [13] = biological target: T1, Sonic hedgehog protein; assay: Inhibition of N-terminal N-palmitoylated Shh-mediated Gli1 transcription in human keratinocytes after 30 hrs by real-time quantitative PCR analysis in presence of 3.6 uM Smo agonist purmorphamine; type: functional, cell-based
Sonic hedgehog protein [14] = biological target: T1, Sonic hedgehog protein; assay: Inhibition of N-terminal N-palmitoylated Shh-mediated Gli1 transcription in human keratinocytes after 30 hrs by real-time quantitative PCR analysis in presence of 100 nM Smo agonist SAG; type: functional, cell-based
Sonic hedgehog protein [15] = biological target: T1, Sonic hedgehog protein; assay: Inhibition of N-terminal N-palmitoylated Shh-mediated Gli2 transcription in human keratinocytes after 30 hrs by real-time quantitative PCR analysis in presence of 3.6 uM Smo agonist purmorphamine; type: functional, cell-based
Sonic hedgehog protein [16] = biological target: T1, Sonic hedgehog protein; assay: Inhibition of N-terminal N-palmitoylated Shh-mediated Gli2 transcription in human keratinocytes after 30 hrs by real-time quantitative PCR analysis in presence of 100 nM Smo agonist SAG; type: functional, cell-based
Sonic hedgehog protein [17] = biological target: T1, Sonic hedgehog protein; assay: Inhibition of Shh-mediated Gli1 mRNA transcription in human synthetic skin by real-time quantitative PCR analysis
Sonic hedgehog protein [18] = biological target: T1, Sonic hedgehog protein; assay: Inhibition of Shh-mediated Gli2 mRNA transcription in human synthetic skin by real-time quantitative PCR analysis
[19] = biological target: Sonic hedgehog protein (Mus musculus) (UniProt Q62226); assay: Inhibition of Shh in MEF deficient in ptch1 gene assessed as beta-galactosidase activity at 1.56 to 25 uM after 30 mins by luminometry; details: in the assay text read “30 hrs” for “30 mins”
Procedure, shortened: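 Ptc1−/− mouse embryonic fibroblasts carrying β-galactosidase construct, grown in DMEM/10% FBS to confluence (3–4 days, 37 °C); compounds in DMEM/0.5% FBS for 30 h; Beta-Glo reagent added with 30 min gentle agitation at room temperature, then luminescence read.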

[20] = biological target: Smoothened homolog (Mus musculus) (UniProt P56726); assay: Displacement of BODIPY-cyclopamine from Smo expressed in HEK293T cells after 30 mins; details: HEK-293T
Sequence of Smoothened homolog (Mus musculus) (P56726 whole entry, looked up): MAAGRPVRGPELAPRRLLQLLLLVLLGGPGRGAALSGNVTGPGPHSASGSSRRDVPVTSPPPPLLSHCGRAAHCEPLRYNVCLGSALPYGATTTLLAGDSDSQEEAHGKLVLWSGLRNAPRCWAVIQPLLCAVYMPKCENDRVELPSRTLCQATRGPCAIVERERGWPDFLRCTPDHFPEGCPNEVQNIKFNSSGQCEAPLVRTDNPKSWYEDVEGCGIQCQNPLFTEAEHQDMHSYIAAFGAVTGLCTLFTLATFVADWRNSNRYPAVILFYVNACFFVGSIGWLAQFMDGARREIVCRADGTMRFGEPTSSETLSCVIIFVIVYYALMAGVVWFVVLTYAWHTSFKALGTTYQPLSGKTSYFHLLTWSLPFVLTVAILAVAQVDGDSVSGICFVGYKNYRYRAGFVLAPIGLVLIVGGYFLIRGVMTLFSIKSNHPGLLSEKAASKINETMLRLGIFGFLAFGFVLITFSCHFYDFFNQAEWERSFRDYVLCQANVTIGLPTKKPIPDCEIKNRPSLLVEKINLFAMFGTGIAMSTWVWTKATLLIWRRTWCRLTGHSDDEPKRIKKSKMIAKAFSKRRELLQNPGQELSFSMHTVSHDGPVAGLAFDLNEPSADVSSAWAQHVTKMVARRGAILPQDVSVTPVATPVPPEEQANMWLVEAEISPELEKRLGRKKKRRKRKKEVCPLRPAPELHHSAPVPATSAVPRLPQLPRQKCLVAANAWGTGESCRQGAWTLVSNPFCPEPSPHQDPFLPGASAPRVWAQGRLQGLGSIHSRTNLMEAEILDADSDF

T1 sequence (Q15465 24-197 limits assumed): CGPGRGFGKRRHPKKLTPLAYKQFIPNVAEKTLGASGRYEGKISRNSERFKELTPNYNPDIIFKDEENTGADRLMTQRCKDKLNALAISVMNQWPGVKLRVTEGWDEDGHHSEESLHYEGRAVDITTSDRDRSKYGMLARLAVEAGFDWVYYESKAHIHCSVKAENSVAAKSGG

CC1=C2C[C@H]3[C@@H](CC=C4C[C@@H](O)CC[C@@]43C)[C@@H]2CC[C@]12O[C@@H]1C[C@H](C)CN[C@H]1[C@H]2C
active: inhibition [1] | inhibition [2]

C[C@H]1COC(=O)[C@@H](N)CC/C=C/C[C@@H](CC(=O)N(CCO)Cc2ccccc2)C(=O)N1
Non-toxic: Activity [5]
active: Activity (Sonic hedgehog protein [3]) Dose-dependent effect | inhibition [4]

O=C(C[C@@H]1C/C=C/CCC(=O)O[C@H](c2ccccc2)CNC1=O)NCc1ccc(Cl)cc1 [ROBOTNIKININ]
Non-toxic: Activity [5]
inactive: inhibition [10] | Activity (Sonic hedgehog protein [13]) | Activity (Sonic hedgehog protein [14]) | Activity (Sonic hedgehog protein [15]) | Activity (Sonic hedgehog protein [16]) | inhibition [19] | Activity [20]
active: inhibition [4] Dose-dependent effect | inhibition [6] | inhibition [7] | inhibition [8] | inhibition [9] | inhibition (Sonic hedgehog protein [11]) | inhibition (Sonic hedgehog protein [12]) | inhibition (Sonic hedgehog protein [17]) | inhibition (Sonic hedgehog protein [18])
5.51: pKd (Sonic hedgehog protein [3])

Source: ChEMBL document CHEMBL1212710, “A small molecule that binds Hedgehog and blocks its signaling in human cells” (Nat Chem Biol, 2009)
